Test results taken from ChEMBL document CHEMBL2034842, “Synthesis, anti-Candida activity, and cytotoxicity of new (4-(4-iodophenyl)thiazol-2-yl)hydrazine derivatives” (Eur J Med Chem, 2012).
≈ marks a conversion by molar mass, not a printed value.

What was measured:
[1] = Cytotoxicity against human Hep2 cells assessed as cell survival fraction at 50 ug/mL after 24 hrs by trypan blue exclusion method; assay type: cell-based; settings: HEp-2 cells, read-out: Survival
In short: (§1)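 Hep2 cells grown in DMEM + 10% FBS + 1% pen/strep at 37 °C, 5% CO2, used at 60–70% confluency. Exponential-phase cells (1 × 10^5/mL) incubated 24 h with six concentrations (100–0.05), final DMSO ≤0.5%. Controls were cells alone or cells + DMSO, with 1 mM sodium nitroprusside as positive control. Cells scraped off, mixed 1:1 with 0.4% trypan blue and counted on a hemocytometer by two operators. Blue cells were scored dead; results given as % viable cells.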

[2] = Cytotoxicity against human Hep2 cells assessed as cell survival fraction at 10 ug/mL after 24 hrs by trypan blue exclusion method; assay type: cell-based; settings: HEp-2 cells, read-out: Survival; in short: as §1
[3] = Antiproliferative activity against human Hep2 cells assessed as cell survival fraction at 100 ug/mL after 24 hrs by MTT assay; assay type: cell-based; settings: HEp-2 cells, read-out: Survival
In short: (§2)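 Hep2 (human laryngeal carcinoma) cells maintained in DMEM + 10% FBS + 1% pen/strep, 37 °C, 5% CO2. Seeded in triplicate at 1 × 10^5/well in serum-free medium and exposed 24 h at 37 °C to six compound concentrations (100–0.05). DMSO stock diluted in medium, final DMSO ≤0.5%. MTT reagent added for 2 h at 37 °C, then detergent for 2 h at RT in the dark. Read as OD550 minus OD650.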

Staphylococcus aureus = experiment: Antibacterial activity against Staphylococcus aureus after 18 to 22 hrs by […]; assay type: functional
[4] = Antiproliferative activity against human Hep2 cells assessed as cell survival fraction at 10 ug/mL after 24 hrs by MTT assay; assay type: cell-based; settings: HEp-2 cells, read-out: Survival; in short: as §2
Staphylococcus warneri = experiment: Antibacterial activity against Staphylococcus warneri after 18 to 22 hrs by […]; assay type: functional
Pichia kudriavzevii = experiment: Antifungal activity against 3 strains of Candida krusei after 24 hrs by […]; assay type: functional
Proteus vulgaris = experiment: Antibacterial activity against Proteus vulgaris after 18 to 22 hrs by […]; assay type: functional
[5] = Antiproliferative activity against human Hep2 cells assessed as cell survival fraction at 5 ug/mL after 24 hrs by MTT assay; assay type: cell-based; settings: HEp-2 cells, read-out: Survival; in short: as §2
[6] = Cytotoxicity against human Hep2 cells assessed as cell survival fraction at 0.5 ug/mL after 24 hrs by trypan blue exclusion method; assay type: cell-based; settings: HEp-2 cells, read-out: Survival; in short: as §1
Enterococcus faecalis = experiment: Antibacterial activity against Enterococcus faecalis after 18 to 22 hrs by […]; assay type: functional
[7] = Antiproliferative activity against human Hep2 cells assessed as cell survival fraction at 50 ug/mL after 24 hrs by MTT assay; assay type: cell-based; settings: HEp-2 cells, read-out: Survival; in short: as §2
[8] = Antiproliferative activity against human Hep2 cells assessed as cell survival fraction at 0.05 ug/mL after 24 hrs by MTT assay; assay type: cell-based; settings: HEp-2 cells, read-out: Survival; in short: as §2
Klebsiella aerogenes = experiment: Antibacterial activity against Enterobacter aerogenes after 18 to 22 hrs by […]; assay type: functional
[9] = Cytotoxicity against human Hep2 cells assessed as cell survival fraction at 5 ug/mL after 24 hrs by trypan blue exclusion method; assay type: cell-based; settings: HEp-2 cells, read-out: Survival; in short: as §1
Streptococcus pyogenes = experiment: Antibacterial activity against Streptococcus pyogenes after 18 to 22 hrs by […]; assay type: functional
Escherichia coli = experiment: Antibacterial activity against Escherichia coli after 18 to 22 hrs by […]; assay type: functional
[10] = Cytotoxicity against human Hep2 cells assessed as cell survival fraction at 100 ug/mL after 24 hrs by trypan blue exclusion method; assay type: cell-based; settings: HEp-2 cells, read-out: Survival; in short: as §1
Nakaseomyces glabratus = experiment: Antifungal activity against 4 strains of Candida glabrata after 24 hrs by […]; assay type: functional
[11] = Antiproliferative activity against human Hep2 cells assessed as cell survival fraction at 0.5 ug/mL after 24 hrs by MTT assay; assay type: cell-based; settings: HEp-2 cells, read-out: Survival; in short: as §2
[12] = Cytotoxicity against human Hep2 cells assessed as cell survival fraction at 0.05 ug/mL after 24 hrs by trypan blue exclusion method; assay type: cell-based; settings: HEp-2 cells, read-out: Survival; in short: as §1
[Candida] sake = Antifungal activity against 2 strains of Candida sake after 24 hrs by […]; assay type: functional; settings: Fermentozyma sake
HEp-2 [13] = experiment: Antiproliferative activity against human Hep2 cells assessed as cell survival fraction after 24 hrs by MTT assay; assay type: cell-based; settings: HEp-2, 24 h
In short: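 Hep2 laryngeal carcinoma cells seeded in triplicate at 1 × 10^5/well in serum-free DMEM. Exposed 24 h at 37 °C, 5% CO2, to six concentrations ([…]); DMSO ≤0.5%. MTT reagent added for 2 h at 37 °C, then detergent for 2 h at room temperature in the dark. OD550 minus OD650 read. EC50 from ≥3 independent experiments.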

Candida albicans = experiment: Antifungal activity against 10 strains of Candida albicans after 24 hrs by […]; assay type: functional
HEp-2 [14] = experiment: Cytotoxicity against human Hep2 cells assessed as cell survival fraction after 24 hrs by trypan blue exclusion method; assay type: cell-based; settings: HEp-2, 24 h
In short: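 Hep2 cells in DMEM with 10% FBS and 1% penicillin-streptomycin, at 37 °C, 5% CO2, grown to 60–70% confluency. Seeded at 1 × 10^5/mL and exposed 24 h to six concentrations ([…]); DMSO ≤0.5%. Controls were cells alone, cells with DMSO, and 1 mM nitroprusside. Scraped cells mixed 1:1 with 0.4% trypan blue; blue cells counted as dead by hemocytometer, two operators. EC50 from ≥3 independent experiments.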

Candida parapsilosis = experiment: Antifungal activity against 4 strains of Candida parapsilosis after 24 hrs by […]; assay type: functional; settings: Lodderomyces parapsilosis
Klebsiella pneumoniae = experiment: Antibacterial activity against Klebsiella pneumoniae after 18 to 22 hrs by […]; assay type: functional
Candida tropicalis = experiment: Antifungal activity against 4 strains of Candida tropicalis after 24 hrs by […]; assay type: functional

| Compound | viability at 24 h, 50 ug/mL [1] | viability at 24 h, 10 ug/mL [2] | viability at 24 h, 100 ug/mL [3] | MIC (Staphylococcus aureus) | viability at 24 h, 10 ug/mL [4] | MIC (Staphylococcus warneri) | MIC (Pichia kudriavzevii) | MIC (Proteus vulgaris) | viability at 24 h, 5 ug/mL [5] | viability at 24 h, 0.5 ug/mL [6] | MIC (Enterococcus faecalis) | MIC (Klebsiella aerogenes) | MIC (Streptococcus pyogenes) | MIC (Escherichia coli) | MIC (Nakaseomyces glabratus) | MIC ([Candida] sake) | MIC (Candida albicans) | MIC (Candida parapsilosis) | MIC (Klebsiella pneumoniae) | MIC (Candida tropicalis) | other results |
| --- | --- | --- | --- | --- | --- | --- | --- | --- | --- | --- | --- | --- | --- | --- | --- | --- | --- | --- | --- | --- | --- |
| CCCCC/C(C)=N/Nc1nc(-c2ccc(I)cc2)cs1 | 42% | 83% | 0% | 32 µg/mL (≈ 77.4 µM) | 89% | 32 µg/mL (≈ 77.4 µM) | 2 µg/mL (≈ 4.84 µM) | > 128 µg/mL | 90% | 95% | 32 µg/mL (≈ 77.4 µM) | > 128 µg/mL | 8 µg/mL (≈ 19.4 µM) | > 128 µg/mL | 2 µg/mL (≈ 4.84 µM) | 32 µg/mL (≈ 77.4 µM) | 0.25 µg/mL (≈ 0.605 µM) | 2 µg/mL (≈ 4.84 µM) | > 128 µg/mL | 0.5 µg/mL (≈ 1.21 µM) | viability at 24 h, 50 ug/mL [7]: 22%; viability at 24 h, 0.05 ug/mL [8]: 100%; viability at 24 h, 5 ug/mL [9]: 90%; viability at 24 h, 100 ug/mL [10]: 33%; viability at 24 h, 0.5 ug/mL [11]: 100%; viability at 24 h, 0.05 ug/mL [12]: 98%; EC50 (HEp-2 [13]): 42 µg/mL (≈ 102 µM); EC50 (HEp-2 [14]): 62 µg/mL (≈ 150 µM) |
| CCC(CC)=NNc1nc(-c2ccc(I)cc2)cs1 | 63% | 67% | 10% | > 128 µg/mL | 90% | 32 µg/mL (≈ 83.1 µM) | 256 µg/mL (≈ 664 µM) | 32 µg/mL (≈ 83.1 µM) | 90% | 85% | 32 µg/mL (≈ 83.1 µM) | 16 µg/mL (≈ 41.5 µM) | 32 µg/mL (≈ 83.1 µM) | 32 µg/mL (≈ 83.1 µM) | 2 µg/mL (≈ 5.19 µM) | 256 µg/mL (≈ 664 µM) | 0.25 µg/mL (≈ 0.649 µM) | 2 µg/mL (≈ 5.19 µM) | 16 µg/mL (≈ 41.5 µM) | 0.5 µg/mL (≈ 1.3 µM) | viability at 24 h, 50 ug/mL [7]: 45%; viability at 24 h, 0.05 ug/mL [8]: 95%; viability at 24 h, 5 ug/mL [9]: 80%; viability at 24 h, 100 ug/mL [10]: 58%; viability at 24 h, 0.5 ug/mL [11]: 92%; viability at 24 h, 0.05 ug/mL [12]: 92%; EC50 (HEp-2 [13]): 50 µg/mL (≈ 130 µM) |
| Clc1ccccc1C(c1ccccc1)(c1ccccc1)n1ccnc1 [CLOTRIMAZOLE] | 20% | 68% | 20% |  | 70% |  | 2 µg/mL (≈ 5.8 µM) |  | 82% | 87% |  |  |  |  | 0.25 µg/mL (≈ 0.725 µM) | 2 µg/mL (≈ 5.8 µM) | 2 µg/mL (≈ 5.8 µM) | 0.5 µg/mL (≈ 1.45 µM) |  | 1 µg/mL (≈ 2.9 µM) | viability at 24 h, 50 ug/mL [7]: 32%; viability at 24 h, 0.05 ug/mL [8]: 100%; viability at 24 h, 5 ug/mL [9]: 70%; viability at 24 h, 100 ug/mL [10]: 10%; viability at 24 h, 0.5 ug/mL [11]: 85%; viability at 24 h, 0.05 ug/mL [12]: 100%; EC50 (HEp-2 [13]): 48 µg/mL (≈ 139 µM); EC50 (HEp-2 [14]): 40 µg/mL (≈ 116 µM) |
| CCC/C(C)=N/Nc1nc(-c2ccc(I)cc2)cs1 | 63% | 60% | 0% | 32 µg/mL (≈ 83.1 µM) | 68% | 32 µg/mL (≈ 83.1 µM) | 4 µg/mL (≈ 10.4 µM) | > 128 µg/mL | 72% | 75% | 32 µg/mL (≈ 83.1 µM) | > 128 µg/mL | 4 µg/mL (≈ 10.4 µM) | > 128 µg/mL | 2 µg/mL (≈ 5.19 µM) | 32 µg/mL (≈ 83.1 µM) | 0.25 µg/mL (≈ 0.649 µM) | 2 µg/mL (≈ 5.19 µM) | 32 µg/mL (≈ 83.1 µM) | 0.5 µg/mL (≈ 1.3 µM) | viability at 24 h, 50 ug/mL [7]: 62%; viability at 24 h, 0.05 ug/mL [8]: 100%; viability at 24 h, 5 ug/mL [9]: 65%; viability at 24 h, 100 ug/mL [10]: 60%; viability at 24 h, 0.5 ug/mL [11]: 98%; viability at 24 h, 0.05 ug/mL [12]: 92%; EC50 (HEp-2 [13]): 45 µg/mL (≈ 117 µM) |
| CC1CCC/C(=N\Nc2nc(-c3ccc(I)cc3)cs2)C1 (stereo not given) |  |  |  | 32 µg/mL (≈ 77.8 µM) |  | 4 µg/mL (≈ 9.72 µM) | 128 µg/mL (≈ 311 µM) | > 128 µg/mL |  |  | 8 µg/mL (≈ 19.4 µM) | > 128 µg/mL | 4 µg/mL (≈ 9.72 µM) | > 128 µg/mL | 4 µg/mL (≈ 9.72 µM) | 128 µg/mL (≈ 311 µM) | 2 µg/mL (≈ 4.86 µM) | 2 µg/mL (≈ 4.86 µM) | > 128 µg/mL | 2 µg/mL (≈ 4.86 µM) |  |
| Ic1ccc(-c2csc(N/N=C/c3cccs3)n2)cc1 |  |  |  | 32 µg/mL (≈ 77.8 µM) |  | 32 µg/mL (≈ 77.8 µM) | 128 µg/mL (≈ 311 µM) | > 128 µg/mL |  |  | 32 µg/mL (≈ 77.8 µM) | > 128 µg/mL | 2 µg/mL (≈ 4.86 µM) | > 128 µg/mL | 4 µg/mL (≈ 9.73 µM) | 128 µg/mL (≈ 311 µM) | 2 µg/mL (≈ 4.86 µM) | 2 µg/mL (≈ 4.86 µM) | > 128 µg/mL | 2 µg/mL (≈ 4.86 µM) |  |
